Reference: ChEMBL document CHEMBL2401652 (J Med Chem, 2013)
The source made the active and inactive calls. The calls are words filed in the database; no cut-off is given here.

Assays:
[1] = Binding affinity to DNA (unknown origin) assessed as induction of conformational changes at 300 uM after 2 hrs by CD spectrometric analysis
Summary of the method: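 DNA at 1000 μg/mL in 50 mM Tris-HCl, pH 7.5, incubated with ligand for 2 h at 37 °C, then CD spectra recorded at 25 °C. Conformational change was judged from the 275 nm band (base stacking) and the 245 nm band (B-conformation).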

[2] = Cytotoxicity against human HEK293T cells assessed as cell viability at 60 uM after 24 hrs by MTT assay relative to control; assay type: cell-based, HEK-293T; conditions: read-out: Activity
Summary of the method: (§1)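 Vero and HEK-293T normal cells (1 × 10^4 per well) exposed 24 h to 0, 15, 30, 45, 60 μM at 37 °C, 5% CO2, triplicate; MTT added 3 h; viability relative to vehicle control (0.15% ethanol).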

[3] = Cytotoxicity against african green monkey Vero cells assessed as cell viability at 60 uM after 24 hrs by MTT assay relative to control; assay type: cell-based; conditions: chlorocebus sabaeus, read-out: Activity; summary of the method: as §1
PANC-1 [4] = test: Cytotoxicity against human PANC1 cells assessed as growth inhibition after 24 hrs by MTT assay; assay type: functional, cell-based
Summary of the method: (§2)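 Log-phase cells (1 × 10^4 per well) treated 24 h with 0–30 μM at 37 °C, 5% CO2, in triplicate; MTT added for final 3 h; vehicle 0.15% ethanol; IC50 from three separate days, mean ± SE.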

A549 = test: Cytotoxicity against human A549 cells assessed as growth inhibition after 24 hrs by MTT assay; assay type: functional, cell-based; summary of the method: as §2
T98G [5] = test: Induction of apoptosis in human T98G cells assessed as procaspase-8 cleavage at 25 uM after 24 hrs by Western blot analysis; assay type: functional, cell-based
Summary of the method: (§3)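 Cells (1.5 × 10^6) exposed 24 h to compound (25 or 50 μM). 50 μg protein per lane resolved on 10% SDS-PAGE and transferred to nitrocellulose. Membrane blocked in 2% TBS-BSA, then probed with primary antibody overnight at 4 °C and HRP secondary. Detection by ECL, with β-actin as loading control. Untreated control run in parallel.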

T98G [6] = test: Induction of apoptosis in human T98G cells assessed as PARP cleavage at 25 uM after 24 hrs by Western blot analysis; assay type: functional, cell-based; summary of the method: as §3
T98G [7] = test: Downregulation of total Bid expression in human T98G cells at 25 uM after 24 hrs by Western blot analysis; assay type: functional, cell-based
Summary of the method: (§4)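 Cells (1.5 × 10^6) treated 24 h at 25 or 50 μM; 50 μg protein per lane on 10% SDS-PAGE, nitrocellulose, 2% TBS-BSA block, primary antibody overnight at 4 °C, HRP secondary, ECL detection; β-actin loading control; untreated controls in parallel.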

T98G [8] = test: Cytotoxicity against human T98G cells assessed as growth inhibition after 24 hrs by MTT assay; assay type: functional, cell-based; summary of the method: as §2
PANC-1 [9] = test: Induction of apoptosis in human PANC1 cells assessed as procaspase-8 cleavage at 25 uM after 24 hrs by Western blot analysis; assay type: functional, cell-based; summary of the method: as §4
T98G [10] = test: Induction of apoptosis in human T98G cells assessed as procaspase-9 cleavage at 25 uM after 24 hrs by Western blot analysis; assay type: functional, cell-based; summary of the method: as §3
K562 = test: Cytotoxicity against human K562 cells assessed as growth inhibition after 24 hrs by MTT assay; assay type: functional, cell-based; summary of the method: as §2
U-373MG ATCC = test: Cytotoxicity against human U373MG cells assessed as induction of morphological changes at 30 uM after 12 hrs by phase contrast microscopic analysis; assay type: functional, cell-based
Summary of the method: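 U373MG glioma cells exposed to 30 μM for 3 or 12 h; shape and density examined by phase contrast microscopy against untreated cells.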

PANC-1 [11] = test: Induction of apoptosis in human PANC1 cells assessed as procaspase-7 cleavage at 25 uM after 24 hrs by Western blot analysis; assay type: functional, cell-based; summary of the method: as §4
T98G [12] = test: Downregulation of Bcl-xL expression in human T98G cells at 25 uM after 24 hrs by Western blot analysis; assay type: functional, cell-based; summary of the method: as §4
PANC-1 [13] = test: Downregulation of Bcl-xL expression in human PANC1 cells at 25 uM after 24 hrs by Western blot analysis; assay type: functional, cell-based; summary of the method: as §4
T98G [14] = test: Induction of apoptosis in human T98G cells assessed as induction of DNA damage at 20 uM after 24 hrs by comet assay relative to untreated control; assay type: functional
Summary of the method: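 T98G cells (1 × 10^5) treated 24 h with 0 or 20 μM. About 20000 cells embedded in 0.5% low-melting agarose and lysed overnight at 4 °C at pH 10. Alkaline electrophoresis (pH 13) for 30 min at 300 mA at 4 °C, then ethidium bromide staining. Tail length (nucleus centre to tail tip) from ≥20 comets, reported as mean ± SD.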

PANC-1 [15] = test: Downregulation of total Bid expression in human PANC1 cells at 25 uM after 24 hrs by Western blot analysis; assay type: functional, cell-based; summary of the method: as §4
HCT-116 = test: Cytotoxicity against human HCT116 cells assessed as growth inhibition after 24 hrs by MTT assay; assay type: functional, cell-based; summary of the method: as §2
T98G [16] = test: Induction of apoptosis in human T98G cells assessed as procaspase-7 cleavage at 25 uM after 24 hrs by Western blot analysis; assay type: functional, cell-based; summary of the method: as §3
PANC-1 [17] = test: Induction of apoptosis in human PANC1 cells assessed as procaspase-9 cleavage at 25 uM after 24 hrs by Western blot analysis; assay type: functional, cell-based; summary of the method: as §3
PANC-1 [18] = test: Induction of apoptosis in human PANC1 cells assessed as PARP cleavage at 25 uM after 24 hrs by Western blot analysis; assay type: functional, cell-based; summary of the method: as §4
[19] = Binding affinity to DNA (unknown origin) at 100 uM after 2 hrs by UV-Vis absorption spectroscopic analysis
Summary of the method: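 DNA (100 μg/mL; stock 1.0 mg/mL in 50 mM Tris-HCl pH 7.5, 50 mM NaCl) with ligand fixed at 100 μM; incubated at 37 °C, then diluted six-fold; absorbance scanned 220–350 nm at 25 °C, 1 cm quartz cell; 260 nm band monitored.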

For `CC[n+]1c(-c2ccccc2)c2cc(N)ccc2c2ccc(N)cc21`, the Activity [1] was “Active”.

In the case of `CC(C)=CCCC1(C)C=Cc2c(c(C)cc3c2[nH]c2cc(O)ccc23)O1` (stereo not drawn) [MAHANINE], the viability at 24 h, 60 µM [2] is reported as over 65% and the viability at 24 h, 60 µM [3] is reported as over 85%.

With `COc1ccc2c(c1)[nH]c1c3c(c(C)cc12)O[C@](C)(CCC=C(C)C)C=C3` the “growth inhibition (GI)” value (PANC-1 [4]) was “Active”, the “growth inhibition (GI)” value (A549) was “Active” and the Activity (T98G [5]) was “inactive”. For the same compound, the Activity (T98G [6]) was “inactive”, the Activity (T98G [7]) was “inactive” and the “growth inhibition (GI)” value (T98G [8]) was “Active”. The Activity (PANC-1 [9]) was “inactive”, the Activity (T98G [10]) was “inactive” and the “growth inhibition (GI)” value (K562) was “Active”. The Activity (U-373MG ATCC) was “inactive”, the Activity (PANC-1 [11]) was “inactive” and the Activity (T98G [12]) was “inactive”. The Activity (PANC-1 [13]) was “inactive”, the Activity (T98G [14]) was “inactive” and the Activity (PANC-1 [15]) was “inactive”. For the same compound, the “growth inhibition (GI)” value (HCT-116) was “Active”, the Activity (T98G [16]) was “inactive” and the Activity (PANC-1 [17]) was “inactive”. For the same compound, the Activity (PANC-1 [18]) was “inactive” and the Activity [19] was “Active”.
